Bioassay records from PubChem BioAssay.
In the library only some 2.9% were active in any assay of this set; here they are far more common.
Apaf1 inhib: inhibitors of human Apaf-1 apoptosome, primary screen, biochemical, DEVD-Rh110 fluorescence, uHTS. Apoptotic protease-activating factor 1 (Homo sapiens), O14727. reconstituted apoptosome caspase-3 activity. inhibition, % at 20 µM. 0.71% of 330,000 active. AID 489030, 2010; active means inhibition of at least 40% at 20 µM;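 further: plate controls were DMSO wells for no effect and DEVD-CHO caspase inhibitor wells for full effect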
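detection = Rh110 fluorescence intensity | test system = biochemical Apaf-1 apoptosome reconstitution | also added = cytochrome c and DEVD-Rh110 substrate | schedule = 30 min plus 50 min, RT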
SENP7 inh: SENP7 protease inhibitors, primary screen, biochemical, luminescence, uHTS; Sentrin-specific protease 7 (Homo sapiens), Q9BQF6; 1.5% of 330,000 active; inhibition, % at 5 µM; AID 434973, 2010; recombinant SENP7, Z-RLRGG-aminoluciferin luminescence, 40 min;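 active means inhibition above about 50% at the single test dose, limit read from the data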;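 further: plate controls were DMSO with enzyme for no effect and no enzyme buffer wells for full effect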
SENP6 inh: SENP6 protease inhibitors, primary screen, biochemical, luminescence, uHTS; Sentrin-specific protease 6 (Homo sapiens), Q9GZR1; Recombinant SENP6 catalytic domain, aminoluciferin luminescence; 1.8% of 330,000 active; inhibition, % at 10 µM;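 active means inhibition above about 50% at the single tested dose, limit read from the data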;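 further: plate controls were DMSO wells with enzyme for no effect and DMSO wells lacking enzyme for full effect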
Target sequence (Q9GZR1 628-1112 limits assumed): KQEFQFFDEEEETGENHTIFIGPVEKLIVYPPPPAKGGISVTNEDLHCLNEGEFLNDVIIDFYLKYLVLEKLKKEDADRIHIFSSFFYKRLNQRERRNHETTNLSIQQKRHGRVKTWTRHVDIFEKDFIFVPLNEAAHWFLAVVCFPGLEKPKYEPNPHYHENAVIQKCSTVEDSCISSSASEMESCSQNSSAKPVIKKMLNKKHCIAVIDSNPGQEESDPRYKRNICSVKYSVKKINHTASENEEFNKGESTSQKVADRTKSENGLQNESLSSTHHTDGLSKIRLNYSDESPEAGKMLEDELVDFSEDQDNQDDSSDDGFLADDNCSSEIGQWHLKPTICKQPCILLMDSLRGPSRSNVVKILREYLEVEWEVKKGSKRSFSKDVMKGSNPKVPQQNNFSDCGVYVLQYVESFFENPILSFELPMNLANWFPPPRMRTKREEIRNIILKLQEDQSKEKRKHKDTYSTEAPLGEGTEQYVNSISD
SENP8 block-1: human SENP8 protease inhibitors, primary screen, biochemical, fluorescence, Nedd8 protein substrate, uHTS; Sentrin-specific protease 8 (Homo sapiens), Q96LD8; recombinant SENP8; 0.64% of 360,000 active; inhibition, % at 20 µM; in the data active means inhibition mostly above about 40%, no sharp cut-off; inactive means mostly below about 27%
SENP1 inh: human SENP1 catalytic domain inhibitors, primary screen, biochemical, FRET, uHTS | Sentrin-specific protease 1 (Homo sapiens), Q9P0U3 | 0.21% of 360,000 active | AID 624204, 2012 | inhibition, % at 10 µM | recombinant SENP1 catalytic domain, CyPet-SUMO1-YPet FRET cleavage;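 active means inhibition at least 30% at 10 µM, raw YFP signal under a set limit, fluorescence ratio 0.5 to 1.5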;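 further: 0% = enzyme with DMSO and 100% = no enzyme wells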
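material = recombinant human SENP1 catalytic domain, His6-tagged | quantity = 20 pM enzyme | reagent = 25 nM SUMO1 FRET substrate | compound dosing = 10 µM single point, 0.5% DMSO | timing = 50 min enzyme reaction, room temperature, light-protected | detection = FRET, CFP and YFP emission | control set = no-enzyme low, enzyme-DMSO high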
SENP8 block-2: SENP8 protease inhibitors, primary screen, biochemical, luminescence | 1.2% of 330,000 active | purified SENP8, Z-RLRGG-aminoluciferin cleavage | inhibition, % at 10 µM | Sentrin-specific protease 8 (Homo sapiens), Q96LD8; in the data active means inhibition above about 50%
SENP8 confirm: SENP8 protease inhibitors, retest, confirmation, biochemical, luminescence, single concentration; shares compounds with SENP7 inh; Recombinant SENP8, Z-RLRGG-aminoluciferin luminescence, 60 min; inhibition, % at 12.5 µM; 40% of 6,200 active; AID 488912, 2010;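 active means mean inhibition across replicates above about 50%, limit read from the data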
SENP6 conf: SENP6 protease inhibitors, confirmation, biochemical, luminescence, single concentration; shares compounds with SENP7 inh; recombinant SENP6, Z-RLRGG-aminoluciferin luminescence; inhibition, % at 12.5 µM; 58% of 6,200 active; AID 488915, 2010
SENP7 confirm: SENP7 protease inhibitors, retest, confirmation, biochemical, luminescence, single concentration | shares compounds with SENP7 inh | recombinant SENP7, Z-RLRGG-aminoluciferin luminescence, 40 min | inhibition, % at 12.5 µM | 69% of 6,200 active
Casp3 SENP sel: caspase-3 protease inhibitors, confirmation, selectivity assay for SENP inhibitor project, biochemical, single concentration; shares compounds with SENP7 inh; purified caspase-3, Z-DEVD-aminoluciferin luminescence, 60 min; inhibition, % at 12.5 µM; 60% of 6,200 active; AID 488918, 2010;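 active means mean inhibition above about 50%, limit read from the data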;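 further: plate controls were enzyme with DMSO for no effect and wells without caspase-3 for full effect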
SENP luc ctr: interferes with luciferase luminescence in SENP counter-screen | inhibition, % at 12.5 µM | AID 488919 | shares compounds with SENP7 inh | 39% of 6,200 active | Pre-incubated SENP8/Z-RLRGG-aminoluciferin, luciferase luminescence interference;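 active means mean inhibition above about 50% when retested at one dose, limit read from the data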;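 further: plate controls were DMSO wells with completed reaction for no effect and substrate without enzyme for full effect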
Active calls of the source: *; i = inactive; . = no result shown.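 How the source made its calls, unless noted: active means mean inhibition above about 50% in the one-dose retest (limit read from the data); inactive means the rest.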

SMILES	Apaf1 inhib	SENP7 inh	SENP6 inh	SENP8 block-1	SENP1 inh	SENP8 block-2	SENP8 confirm	SENP6 conf	SENP7 confirm	Casp3 SENP sel	SENP luc ctr
COc1cccc(NC(=O)c2ccc(NC(=O)C(C)C)cc2)c1	-1	75*	73*	9	1	55*	13	56*	85*	74*	0
CC(CCc1ccccc1)NC(=O)CCNC(=O)c1ccccc1Cl (stereo unspecified)	1	14	0	20	2	0	.	.	.	.	.
Cc1cc(O)c(/C=N/Nc2cccc(Cl)c2)c(=O)o1	1	20	70*	-106	-6	66*	71*	71*	89*	87*	56*
CC1(C(=O)NS(=O)(=O)c2ccc(Br)cc2)CCN1C(=O)Cc1cccs1 (stereo unspecified)	.	.	.	9	0	.	.	.	.	.	.
O=C(c1ccccc1)c1cc2ccc(O)cc2oc1=O	-1	98*	95*	-151	-28	96*	98*	99*	102*	98*	96*
O=C(O)c1cccc(N/N=C/c2cc(Br)cc(Br)c2O)c1	14	2	77*	-3	-83	74*	39	90*	95*	5	77*
O=C(NCCOc1ccccc1)c1ccc2n[nH]nc2c1	12	32	58*	-2	0	50*	68*	68*	87*	87*	72*
Nc1ccc(-c2nc3c(ccc4ccccc43)[nH]2)cc1	-26	31	59*	i	-44	31	24	21	37	18	-3
CCOC(=O)C1(CC2CCCCO2)CCN(S(=O)(=O)c2cccc(F)c2)CC1 (stereo unspecified)	-1	4	-19	0	-1	-3	.	.	.	.	.
COc1ccc(CCNC(=O)CCn2c(SCC(=O)N3CCCC3)nc3ccccc3c2=O)cc1OC	-17	2	70*	11	1	-1	12	4	0	-3	-2
Nc1ncnc2c1ncn2[C@@H]1O[C@H](CNC(=O)[C@@H](N)C2CCCCC2)[C@@H](O)[C@H]1O	5	-2	.	7	1	.	.	.	.	.	.
CCN1/C(=C\C=C(C(C)=O)C(C)=O)Sc2ccccc21	8	-6	-1	-4	-25	-4	.	.	.	.	.
CCSc1ccccc1-c1nc(-c2ccncc2)no1	15	8	-9	-62	3	10	.	.	.	.	.
COc1ccc(C(=O)/C=C/Nc2cc(C)ccn2)cc1	-165	95*	95*	-319	-4	95*	12	99*	103*	96*	47
O=C(O)C1=CC2C=C(Cl)C=CC2OC1=O (stereo unspecified)	.	.	.	-90	2	.	.	.	.	.	.
O=C(Nc1nc2ccccc2[nH]1)c1ccc(F)cc1	1	93*	94*	2	4	79*	78*	84*	98*	94*	52*
CCOC(=O)c1cccc(NC(=O)c2ccc3c(c2)OCO3)c1	3	45	60*	14	0	24	51*	47	74*	54*	38
C/C(=N\NC1=NCCN1)c1ccc(N)c([N+](=O)[O-])c1	-5	2	-7	11	2	5	.	.	.	.	.
COc1cc(/C=N/Nc2nncc3ccccc23)cc(OC)c1OC	10	78*	70*	21	0	59*	77*	75*	94*	82*	71*
CCN(C1CCCCC1)S(=O)(=O)CCNC(=O)c1ccc(OC)cc1	.	.	.	9	0	.	.	.	.	.	.
COc1cc(NC(=O)/C=C/c2ccccc2[N+](=O)[O-])cc(OC)c1	-1	63*	73*	14	1	55*	11	8	-3	0	0
Cc1ccc(-c2cnn(-c3cccc([N+](=O)[O-])c3)c2N)cc1	9	53*	52*	11	-2	20	28	28	71*	38	2
Cn1c(SCC(=O)Nc2cccnc2Cl)nc2ccccc21	2	-1	-6	-5	-3	-4	.	.	.	.	.
Cc1cccc(NC(=O)c2ccc3c(c2)OCCO3)c1	7	92*	86*	9	2	85*	7	93*	101*	94*	90*
C[C@H](O)[C@@H]1CN2CCc3c([nH]c4ccccc34)[C@@H]2C[C@@H]1N(C)C(=O)OCc1ccccc1	.	.	.	-367	-20	.	.	.	.	.	.
SMILES	Apaf1 inhib	SENP7 inh	SENP6 inh	SENP8 block-1	SENP1 inh	SENP8 block-2	SENP8 confirm	SENP6 conf	SENP7 confirm	Casp3 SENP sel	SENP luc ctr
CCOC(=O)C1(C)CCCN1C(=O)c1snnc1C (stereo unspecified)	.	.	.	7	-8	.	.	.	.	.	.
COc1ccc2[nH]c3c(c2c1)CCN1C(=O)C(CC(=O)NCCc2ccccn2)C[C@H](C(=O)N2CCCCC2)[C@@]31C (stereo partly specified)	19	1	.	-10	-2	.	.	.	.	.	.
O=C(Nc1nnc([C@H]2C[C@H](O)[C@@H](CO)O2)s1)c1cccc(Oc2ccccc2)c1	.	.	.	-13	10	.	.	.	.	.	.
O=C1C(C=Nc2ccc(F)cc2)=C(O)c2ccccc21	13	95*	76*	23	3	74*	51*	54*	67*	66*	20
CC1(C)Cc2c(cnn2-c2ccccc2)C(NC(=O)CCCN2CCCCC2=O)C1 (stereo unspecified)	1	3	0	2	0	-1	.	.	.	.	.
CC(c1ccccc1)C(NC(=O)OCC1c2ccccc2-c2ccccc21)C(=O)O (stereo unspecified)	10	-10	-9	14	1	-5	.	.	.	.	.
CCCCCc1ccc(-c2ccc(OC)cc2)nc1	15	39	52*	12	1	27	25	32	64*	34	32
CN=c1scc(C)n1/N=C/c1ccc2c(c1)OCO2	3	97*	98*	-24	-16	88*	95*	96*	102*	95*	48
